Our source for the GFP response vs DMSO, GFP response relative to DMSO and GFP response, % of DMSO values is PubChem BioAssay.

Test [1] can be described thus: hit retest on RPL19A-GFP reporter strain – cell-based, S. cerevisiae, flow cytometry, cherry picks, mother/daughter gates, confirmation (AID 2270;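 active means GFP response below 50% of the DMSO control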). The note with it: 3 h, at 10 µM, stronger effect = lower value, 100 = same GFP as DMSO wells. For orientation: In flow cytometry, cells or beads pass a laser one at a time.
Test [2] in a line: yeast TOR pathway reporter LAP4-GFP change – cell-based, cherry picks, flow cytometry, mother/daughter gates, confirmation (AID 2271;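 active means GFP response above 150% of the DMSO control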;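 further: ratio of sample to DMSO plate mean so 100% equals DMSO level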). The note with it: S. cerevisiae LAP4-GFP strain, 3 h, at 10 µM, stronger effect = higher value, 100 means same as DMSO control. A digest of the protocol:
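System: Alexa 633-stained baker's yeast GFP-fusion strain; quantity: 0.2 OD600 cells; timing: compound exposure 3 h at 30 °C, end-over-end rotation; detection: HT flow cytometry, GFP fluorescence channel; measure: per-gate (all, mother, daughter) GFP response vs DMSO; control set: DMSO-only negative wells, rapamycin 400 ng/mL positive wells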

Test [3] can be described thus: TOR pathway reporter MEP2-GFP, retest of hits – S. cerevisiae, flow cytometry GFP, cherry picks, confirmation (AID 2272;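 active means GFP response above 150% of the DMSO control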;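 further: ratio of well signal to plate DMSO mean so 100% equals DMSO level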). The note with it: S. cerevisiae MEP2-GFP strain, 3 h, at 10 µM, stronger effect = higher value.
Test [4] is described as follows: yeast AGP1-GFP fluorescence change, single-dose – cell-based, flow cytometry, S. cerevisiae, cherry picks, confirmation (AID 2273).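 Further: median GFP channel fluorescence over the whole cell population gate.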 The note with it: S. cerevisiae AGP1-GFP strain, 3 h, at 10 µM.
A short description of test [5]: TOR pathway CIT2 reporter hit retest – S. cerevisiae, GFP fusion, cherry picks, mother/daughter gates, confirmation (AID 2274). The following applies: S. cerevisiae CIT2-GFP strain, flow cytometry, 3 h, at 10 µM, stronger effect = higher value.
Where [6] appears, read: measured here: daughter cell gate.
[7] abbreviates: measured here: mother cell gate.
Setting [8] is: measured here: daughter cell gate response.
Where [9] appears, read: measured here: mother cell gate response.

Calls of active or inactive are those of the source.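 How the source made its calls, unless noted: active means GFP response above 150% of the DMSO level; inconclusive means fewer than 70 events counted for a yeast strain; inactive means the rest.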

Regarding `O=C(COc1ccccc1)Nc1c2c(nn1-c1ccccc1)CS(=O)C2` (stereo not given), the GFP response vs DMSO in test [1] was 97.1% (inactive); in test [1] (setting [6]) it was 96.4%; in test [1] (setting [7]) it was 96.5%; in test [3], 103% (inactive). Moreover, the GFP response relative to DMSO in test [2] is 97.7% (inactive); in test [2] (setting [8]), 99%; in test [2] (setting [9]), 96.4%. The GFP response, % of DMSO in test [4] is 104% (inactive); in test [5], 98.6% (inactive); in test [5] (setting [6]), 97.6%; in test [5] (setting [7]), 100%.
On to `O=C1Nc2ccccc2C(=O)C1(Cl)Cc1ccccc1` (stereo not given), for which the GFP response vs DMSO in test [1] is 89.6% (inactive); in test [1] (setting [6]), 91.9%; in test [1] (setting [7]), 88.3%; in test [3], 101% (inactive). Besides, the figures for the GFP response relative to DMSO in test [2], in test [2] (setting [8]) and in test [2] (setting [9]) were 132% (inactive), 124% and 134%, respectively. Further, the GFP response, % of DMSO is 102% (inactive) in test [4], 94.4% (inactive) in test [5], 95.8% in test [5] (setting [6]) and 90.4% in test [5] (setting [7]).
For `CCOC(=O)c1ccc(NC(=O)CCc2nc(-c3ccc(C)cc3)no2)cc1`, the GFP response vs DMSO in test [1] was 101% (inactive); in test [1] (setting [6]), 102%; in test [1] (setting [7]), 100%; in test [3] it was 107% (inactive). In addition, the GFP response relative to DMSO is 98.2% (inactive) in test [2], 99.1% in test [2] (setting [8]) and 98.4% in test [2] (setting [9]). The GFP response, % of DMSO in test [4] was 100% (inactive); in test [5], 91.5% (inactive); in test [5] (setting [6]) it was 90.2%; in test [5] (setting [7]) it was 93.2%.
Take `CC1=NOC(=O)/C1=C\c1ccc(-c2cc(Cl)ccc2Cl)o1`: the GFP response vs DMSO was 97.1% (inactive) in test [1], 93.9% in test [1] (setting [6]), 91.6% in test [1] (setting [7]) and 118% (inactive) in test [3]. In addition, the GFP response relative to DMSO is 195% (active) in test [2], 176% in test [2] (setting [8]) and 186% in test [2] (setting [9]). Further, the GFP response, % of DMSO in test [4] is 100% (inactive); in test [5], 114% (inactive); in test [5] (setting [6]), 121%; in test [5] (setting [7]) it was 102%.
With `COc1cccc(NC(=O)/C=C/c2ccc([N+](=O)[O-])cc2)c1`, the GFP response vs DMSO in test [1] is 96% (inactive); in test [1] (setting [6]), 97.6%; in test [1] (setting [7]), 93.2%; in test [3] it was 109% (inactive). For the same compound, the GFP response relative to DMSO was 102% (inactive) in test [2], 101% in test [2] (setting [8]) and 104% in test [2] (setting [9]). The GFP response, % of DMSO in test [4] is 95.7% (inactive); in test [5] it was 88.6% (inactive); in test [5] (setting [6]), 90.2%; in test [5] (setting [7]) it was 88.2%.
For the compound `Cc1ccc(-c2noc(CCC(=O)Nc3ccccc3C)n2)cc1`, the GFP response vs DMSO is 98% (inactive) in test [1], 97% in test [1] (setting [6]), 96.5% in test [1] (setting [7]) and 106% (inactive) in test [3]. Also, the GFP response relative to DMSO in test [2] is 111% (inactive); in test [2] (setting [8]), 104%; in test [2] (setting [9]) it was 112%. In addition, the GFP response, % of DMSO in test [4] is 100% (inactive); in test [5], 100% (inactive); in test [5] (setting [6]), 101%; in test [5] (setting [7]), 98.2%.
As to `Cc1c(NC(=O)Nc2ccc3c(c2)OCO3)c(=O)n(-c2ccccc2)n1C`, the GFP response vs DMSO in test [1] is 99.3% (inactive); in test [1] (setting [6]), 99.1%; in test [1] (setting [7]) it was 99%; in test [3], 99.5% (inactive). In addition, the GFP response relative to DMSO in test [2] is 96.5% (inactive); in test [2] (setting [8]), 96.5%; in test [2] (setting [9]), 93.6%. Moreover, the GFP response, % of DMSO in test [4] is 96.7% (inactive); in test [5], 96.4% (inactive); in test [5] (setting [6]), 100%; in test [5] (setting [7]) it was 95.6%.
In the case of `Cc1ccc(C(=O)O)cc1N1C(=O)c2cccc3cc(Br)cc(c23)C1=O`, the GFP response vs DMSO is 101% (inactive) in test [1], 98.6% in test [1] (setting [6]), 100% in test [1] (setting [7]) and 103% (inactive) in test [3]. Further, the GFP response relative to DMSO was 102% (inactive) in test [2], 99.1% in test [2] (setting [8]) and 105% in test [2] (setting [9]). Further, the GFP response, % of DMSO in test [4] is 101% (inactive); in test [5], 97.3% (inactive); in test [5] (setting [6]), 97.4%; in test [5] (setting [7]), 98.1%.
For `CC[n+]1ccc(/C=C/c2c[nH]c3ccccc23)cc1`, the GFP response vs DMSO in test [1] is 100% (inactive); in test [1] (setting [6]), 101%; in test [1] (setting [7]) it was 98.8%; in test [3], 128% (inactive). Further, the GFP response relative to DMSO in test [2] is 104% (inactive); in test [2] (setting [8]) it was 104%; in test [2] (setting [9]), 105%. Further, the GFP response, % of DMSO in test [4] was 102% (inactive); in test [5], 117% (inactive); in test [5] (setting [6]), 119%; in test [5] (setting [7]), 119%.
With `O=C(NNC(=S)NC(=O)C12CC3CC(CC(C3)C1)C2)c1ccncc1`, the GFP response vs DMSO in test [1] was 109% (inactive); in test [1] (setting [6]) it was 115%; in test [1] (setting [7]) it was 106%; in test [3], 112% (inactive). The results for the GFP response relative to DMSO in test [2], in test [2] (setting [8]) and in test [2] (setting [9]) were 137% (inactive), 125% and 136%, respectively. The GFP response, % of DMSO in test [4] was 97.3% (inactive); in test [5], 115% (inactive); in test [5] (setting [6]), 124%; in test [5] (setting [7]), 106%.
`O=C(Nc1nnc(-c2ccccc2Cl)o1)c1ccc(S(=O)(=O)N2CCCCCC2)cc1`: the GFP response vs DMSO in test [1] was 100% (inactive); in test [1] (setting [6]), 98.6%; in test [1] (setting [7]), 99.8%; in test [3], 101% (inactive). Besides, the GFP response relative to DMSO is 97% (inactive) in test [2], 97.5% in test [2] (setting [8]) and 96.2% in test [2] (setting [9]). The GFP response, % of DMSO in test [4] was 95.1% (inactive); in test [5] it was 97.3% (inactive); in test [5] (setting [6]) it was 93.8%; in test [5] (setting [7]), 98.1%.
For the compound `CCC(=O)c1ccc(N2CCN(C(=O)c3ccc(Br)cc3)CC2)c(F)c1`, the GFP response vs DMSO in test [1] was 97.6% (inactive); in test [1] (setting [6]), 97.6%; in test [1] (setting [7]), 94.4%; in test [3] it was 101% (inactive). Besides, the figures for the GFP response relative to DMSO in test [2], in test [2] (setting [8]) and in test [2] (setting [9]) were 115% (inactive), 117% and 112%, respectively. The GFP response, % of DMSO is 96.1% (inactive) in test [4], 95.9% (inactive) in test [5], 97.4% in test [5] (setting [6]) and 93.2% in test [5] (setting [7]).
For the compound `Cc1nc(Sc2ccccc2)c(C#N)c(C)c1[N+](=O)[O-]`, the GFP response vs DMSO is 98.2% (inactive) in test [1], 99.4% in test [1] (setting [6]), 96.6% in test [1] (setting [7]) and 109% (inactive) in test [3]. The GFP response relative to DMSO is 94.1% (inactive) in test [2], 92.8% in test [2] (setting [8]) and 91.9% in test [2] (setting [9]). Moreover, the GFP response, % of DMSO was 88.4% (inactive) in test [4], 115% (inactive) in test [5], 117% in test [5] (setting [6]) and 113% in test [5] (setting [7]).
As for `CCNC(=O)/C(C#N)=C/c1c(N2CCOCC2)nc2ccccn2c1=O`, the GFP response vs DMSO in test [1] is 96.9% (inactive); in test [1] (setting [6]) it was 99.3%; in test [1] (setting [7]), 95.4%; in test [3], 103% (inactive). Also, the GFP response relative to DMSO in test [2] was 102% (inactive); in test [2] (setting [8]) it was 101%; in test [2] (setting [9]), 104%. Further, the GFP response, % of DMSO in test [4] was 102% (inactive); in test [5], 100% (inactive); in test [5] (setting [6]), 101%; in test [5] (setting [7]) it was 99.3%.
As to `CCOc1cc(C(=S)N2CCCCC2)ccc1OS(=O)(=O)c1ccc(Cl)cc1`, the GFP response vs DMSO in test [1] was 96.5% (inactive); in test [1] (setting [6]), 96.1%; in test [1] (setting [7]), 96.5%; in test [3], 103% (inactive). Moreover, the GFP response relative to DMSO is 102% (inactive) in test [2], 101% in test [2] (setting [8]) and 105% in test [2] (setting [9]). The GFP response, % of DMSO in test [4] was 105% (inactive); in test [5], 100% (inactive); in test [5] (setting [6]) it was 99.3%; in test [5] (setting [7]), 98.2%.
